Blank lines part the entries; values can stand above or below the compound they belong to. Active and inactive are the calls of the source. The rule behind the calls is not given here.
Legend:
[1] = test system: U-373MG ATCC; test: Cytotoxicity against human U373MG cells assessed as induction of morphological changes at 30 uM after 3 hrs by phase contrast microscopic analysis; type: functional, cell-based
Method in brief: (§1)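 U373MG glioma cells exposed to 30 μM for 3 or 12 h; shape and density examined by phase contrast microscopy against untreated cells.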

[2] = test system: U-373MG ATCC; test: Cytotoxicity against human U373MG cells assessed as induction of morphological changes at 30 uM after 12 hrs by phase contrast microscopic analysis; type: functional, cell-based; method in brief: as §1
[3] = test system: U-373MG ATCC; test: Cytotoxicity against human U373MG cells assessed as induction of morphological changes at 30 uM up to 24 hrs by phase contrast microscopic analysis; type: functional, cell-based
[4] = test system: K562; test: Cytotoxicity against human K562 cells assessed as growth inhibition after 24 hrs by MTT assay; type: functional, cell-based
Method in brief: (§2)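 Log-phase cells (1 × 10^4 per well) treated 24 h with 0–30 μM at 37 °C, 5% CO2, in triplicate; MTT added for final 3 h; vehicle 0.15% ethanol; IC50 from three separate days, mean ± SE.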

[5] = test system: T98G; test: Cytotoxicity against human T98G cells assessed as growth inhibition after 24 hrs by MTT assay; type: functional, cell-based; method in brief: as §2
[6] = test system: HCT-116; test: Cytotoxicity against human HCT116 cells assessed as growth inhibition after 24 hrs by MTT assay; type: functional, cell-based; method in brief: as §2
[7] = test system: PANC-1; test: Cytotoxicity against human PANC1 cells assessed as growth inhibition after 24 hrs by MTT assay; type: functional, cell-based; method in brief: as §2
[8] = test system: A549; test: Cytotoxicity against human A549 cells assessed as growth inhibition after 24 hrs by MTT assay; type: functional, cell-based; method in brief: as §2
[9] = Cytotoxicity against african green monkey Vero cells assessed as cell viability at 60 uM after 24 hrs by MTT assay relative to control; type: cell-based; settings: chlorocebus sabaeus, read-out: Activity
Method in brief: (§3)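 Vero and HEK-293T normal cells (1 × 10^4 per well) exposed 24 h to 0, 15, 30, 45, 60 μM at 37 °C, 5% CO2, triplicate; MTT added 3 h; viability relative to vehicle control (0.15% ethanol).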

[10] = Cytotoxicity against human HEK293T cells assessed as cell viability at 60 uM after 24 hrs by MTT assay relative to control; type: cell-based, HEK-293T; settings: read-out: Activity; method in brief: as §3
[11] = Binding affinity to DNA (unknown origin) at 100 uM after 2 hrs by UV-Vis absorption spectroscopic analysis
Method in brief: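 DNA (100 μg/mL; stock 1.0 mg/mL in 50 mM Tris-HCl pH 7.5, 50 mM NaCl) with ligand fixed at 100 μM; incubated at 37 °C, then diluted six-fold; absorbance scanned 220–350 nm at 25 °C, 1 cm quartz cell; 260 nm band monitored.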

[12] = test system: PANC-1; test: Induction of apoptosis in human PANC1 cells assessed as procaspase-9 cleavage at 25 uM after 24 hrs by Western blot analysis; type: functional, cell-based
Method in brief: (§4)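 Cells (1.5 × 10^6) exposed 24 h to compound (25 or 50 μM). 50 μg protein per lane resolved on 10% SDS-PAGE and transferred to nitrocellulose. Membrane blocked in 2% TBS-BSA, then probed with primary antibody overnight at 4 °C and HRP secondary. Detection by ECL, with β-actin as loading control. Untreated control run in parallel.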

[13] = test system: PANC-1; test: Induction of apoptosis in human PANC1 cells assessed as procaspase-8 cleavage at 25 uM after 24 hrs by Western blot analysis; type: functional, cell-based
Method in brief: (§5)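 Cells (1.5 × 10^6) treated 24 h at 25 or 50 μM; 50 μg protein per lane on 10% SDS-PAGE, nitrocellulose, 2% TBS-BSA block, primary antibody overnight at 4 °C, HRP secondary, ECL detection; β-actin loading control; untreated controls in parallel.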

[14] = test system: T98G; test: Induction of apoptosis in human T98G cells assessed as procaspase-9 cleavage at 25 uM after 24 hrs by Western blot analysis; type: functional, cell-based; method in brief: as §4
[15] = test system: PANC-1; test: Induction of apoptosis in human PANC1 cells assessed as procaspase-7 cleavage at 25 uM after 24 hrs by Western blot analysis; type: functional, cell-based; method in brief: as §5
[16] = test system: T98G; test: Induction of apoptosis in human T98G cells assessed as procaspase-8 cleavage at 25 uM after 24 hrs by Western blot analysis; type: functional, cell-based; method in brief: as §4
[17] = test system: PANC-1; test: Downregulation of total Bid expression in human PANC1 cells at 25 uM after 24 hrs by Western blot analysis; type: functional, cell-based; method in brief: as §5
[18] = test system: PANC-1; test: Downregulation of Bcl-xL expression in human PANC1 cells at 25 uM after 24 hrs by Western blot analysis; type: functional, cell-based; method in brief: as §5
[19] = test system: T98G; test: Downregulation of total Bid expression in human T98G cells at 25 uM after 24 hrs by Western blot analysis; type: functional, cell-based; method in brief: as §5
[20] = test system: T98G; test: Induction of apoptosis in human T98G cells assessed as procaspase-7 cleavage at 25 uM after 24 hrs by Western blot analysis; type: functional, cell-based; method in brief: as §4
[21] = test system: T98G; test: Downregulation of Bcl-xL expression in human T98G cells at 25 uM after 24 hrs by Western blot analysis; type: functional, cell-based; method in brief: as §5
[22] = test system: T98G; test: Induction of apoptosis in human T98G cells assessed as induction of DNA damage at 20 uM after 24 hrs by comet assay relative to untreated control; type: functional
Method in brief: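 T98G cells (1 × 10^5) treated 24 h with 0 or 20 μM. About 20000 cells embedded in 0.5% low-melting agarose and lysed overnight at 4 °C at pH 10. Alkaline electrophoresis (pH 13) for 30 min at 300 mA at 4 °C, then ethidium bromide staining. Tail length (nucleus centre to tail tip) from ≥20 comets, reported as mean ± SD.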

[23] = test system: PANC-1; test: Induction of apoptosis in human PANC1 cells assessed as PARP cleavage at 25 uM after 24 hrs by Western blot analysis; type: functional, cell-based; method in brief: as §5
[24] = test system: T98G; test: Induction of apoptosis in human T98G cells assessed as PARP cleavage at 25 uM after 24 hrs by Western blot analysis; type: functional, cell-based; method in brief: as §4

SMILES: CC(=O)Oc1ccc2c(c1)[nH]c1c3c(c(C)cc12)O[C@](C)(CCC=C(C)C)C=C3
Activity [1]: inactive
Activity [2]: Active
Activity [3]: Active
growth inhibition (GI) [4]: Active
growth inhibition (GI) [5]: Active
growth inhibition (GI) [6]: Active
growth inhibition (GI) [7]: Active
growth inhibition (GI) [8]: Active

SMILES: CC(C)=CCCC1(C)C=Cc2c(c(C)cc3c2[nH]c2cc(O)ccc23)O1 (stereo not given) [MAHANINE]
viability at 24 h, 60 µM [9]: > 85%
viability at 24 h, 60 µM [10]: > 65%

Activity [11]: Active
SMILES: COc1ccc2c(c1)[nH]c1c3c(c(C)cc12)O[C@](C)(CCC=C(C)C)C=C3
Activity [12]: inactive
Activity [13]: inactive
Activity [14]: inactive
Activity [15]: inactive
Activity [16]: inactive
Activity [17]: inactive
Activity [18]: inactive
Activity [19]: inactive
Activity [20]: inactive
Activity [21]: inactive
Activity [22]: inactive
Activity [2]: inactive
growth inhibition (GI) [4]: Active
growth inhibition (GI) [5]: Active
growth inhibition (GI) [6]: Active
growth inhibition (GI) [7]: Active
growth inhibition (GI) [8]: Active
Activity [23]: inactive
Activity [24]: inactive

Source: ChEMBL document CHEMBL2401652 (J Med Chem, 2013)
